Bioassay records (PubChem BioAssay)
The list is not random: actives were taken first. Their share in the collection is about 3.5%.
PRMT1 FP inh – blocks human protein arginine methyltransferase 1; inhibition, % at 2.79 µM; hit rate 1.3% among 370,000; Q99873; recombinant PRMT1, activity-based probe fluorescence polarization;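 active means inhibition above about 21% made by adding two undisclosed values, limit read from the data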
Target sequence (Q99873 whole entry, looked up): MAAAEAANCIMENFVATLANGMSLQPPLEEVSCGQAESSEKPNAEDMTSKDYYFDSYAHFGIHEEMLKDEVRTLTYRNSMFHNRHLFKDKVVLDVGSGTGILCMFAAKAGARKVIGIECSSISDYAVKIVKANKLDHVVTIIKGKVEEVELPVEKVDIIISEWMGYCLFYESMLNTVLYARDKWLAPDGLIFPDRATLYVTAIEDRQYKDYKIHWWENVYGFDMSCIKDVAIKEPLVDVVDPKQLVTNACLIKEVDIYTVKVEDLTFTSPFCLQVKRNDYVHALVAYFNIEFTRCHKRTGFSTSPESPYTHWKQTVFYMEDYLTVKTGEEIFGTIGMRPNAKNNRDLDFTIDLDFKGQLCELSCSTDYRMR
HTRA1 inh – inhibitors of human serine peptidase HTRA1; Q92743; recombinant HTRA1, FP-rhodamine activity-based probe, fluorescence polarization; inhibition, % at 5.96 µM; hit rate 0.5% among 340,000; in the data active means inhibition above about 36%;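 further: 0% = enzyme with DMSO and 100% = wells lacking enzyme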
SIAE inh – inhibitors of human sialic acid acetylesterase SIAE; AID 1053197; hit rate 0.69% among 370,000; inhibition, % at 9.66 µM; SIAE FP-Rh probe binding, fluorescence polarization; Q9HAT2;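 active means inhibition above a cutoff: mean of compounds within the control limits plus 3 SD of those, cut at about 17% in these data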;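 further: 0% = plate median of compound wells and 100% = probe without SIAE protein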
rCAG RNA binder – molecules binding r(CAG) RNA repeats; r(CAG) RNA repeat, TO-PRO-1 dye displacement fluorescence; inhibition, % at 3 µM; hit rate 1.3% among 370,000;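 active means inhibition above the plate cutoff, the mean of all test compounds on that plate plus 3 SD, cut at about 35% in these data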;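 further: 0% = DMSO alone and 100% = 100 µM mitoxantrone as full dye displacement; higher means more dye released from RNA so lower well fluorescence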
TCR-CD3 inh – blocks the human TCR-CD3 interaction; TAMRA-labeled TCR probe fluorescence, biochemical; inhibition, % at 9.4 µM; hit rate 0.37% among 360,000; AID 651800; in the data active means inhibition above about 19%;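 further: recombinant mutant TCR 2C K166C tagged with TAMRA read by polarization; 0% = receptor in buffer alone and 100% = receptor with positive control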
ABHD4 inh – inhibits mouse alpha/beta hydrolase domain 4 | Q8VD66 | purified mABHD4, FP-Rh probe fluorescence polarization | inhibition, % at 8.92 µM | hit rate 0.54% among 370,000;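 active means inhibition exceeding the mean over every tested compound plus 3 SD, cut at about 30% in these data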;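 further: 0% = plate median of compound wells and 100% = S159A mutant with DMSO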
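Assay system: Wild-type mouse ABHD4 protein | Medium: HEPES pH 7.0 buffer, 150 mM NaCl, 0.01% Pluronic F-127 | Incubation: Enzyme–compound pre-incubation 45 min, then probe 60 min, both 25 °C | Technique: Fluorescence polarization with parallel and perpendicular emission, 525/598 nm | Evaluation: % inhibition of FP-Rh probe binding versus controls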
rCAG binder conf – r(CAG) RNA repeat binding, confirmation; shares compounds with rCAG RNA binder; TO-PRO-1 dye displacement fluorescence; inhibition, % at 3 µM; hit rate 70% among 4,300; AID 652065;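 active means inhibition above a per-plate cutoff, the mean inhibition of sample wells plus 3 SD, cut at about 35% in these data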;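 further: loss of TO-PRO-1 fluorescence as compound displaces dye from 1x1 AA loop RNA; 0% = DMSO only wells and 100% = 100 µM mitoxantrone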
dCAG dye counter – disrupts DNA CAG TO-PRO-1 complex, flagging rCAG hits. AID 652068. inhibition, % at 3 µM. hit rate 94% among 4,300. shares compounds with rCAG RNA binder. d(CAG) DNA oligo TO-PRO-1 dye displacement, fluorescence;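 active means inhibition above its plate's cutoff, the mean test-well inhibition plus 3 SD, cut at about 4.8% in these data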;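 further: 0% = DNA dye mix with DMSO and 100% = 100 µM mitoxantrone; hits displace the dye from DNA and so lower well fluorescence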
dCAG dye DR – disrupts DNA CAG TO-PRO-1 complex in dose response; shares compounds with rCAG RNA binder; DNA CAG/GTC duplex TO-PRO-1 dye displacement fluorescence; IC50, µM; hit rate 20% among 250; AID 686960; in the data active means IC50 below about 10 µM
* hit, by the source's call; / = no result given; ! = not active in a repeat.

SMILES	PRMT1 FP inh	HTRA1 inh	SIAE inh	rCAG RNA binder	TCR-CD3 inh	ABHD4 inh	rCAG binder conf	dCAG dye counter	others
O=S1(=O)c2ccc(N3CCCC3)cc2Oc2ccccc2CN1Cc1cn(Cc2cccc(C(F)(F)F)c2)nn1	3	/	13	11	/	4	/	/
Cc1ccc(NC(=O)c2cc3c(s2)CCCC3)cc1S(=O)(=O)Nc1ccccc1Cl	1	-88	-126	47*	11	-95	38*	13*
Cn1c(SCC(=O)Nc2ccccc2-c2ccccc2)nnc1-c1ccccc1	2	/	0	2	/	-6	/	/
O=C(Nc1ccc(F)cc1)OCc1cn(Cc2cccc(F)c2F)nn1	-6	/	-4	1	/	-6	/	/
NC(CCc1ccccc1)c1csc(NC(=O)Nc2cccc(Cl)c2)n1 (stereo unspecified)	-4	/	0	47*	-5	8	40*	9.8*
O=[N+]([O-])c1cc(C(F)(F)F)cc([N+](=O)[O-])c1NCCNC(=S)Nc1ccc(Cl)c(Cl)c1	-1	-12	-56	36*	1	-18	22	6.6*
CCN(c1ccccc1C)S(=O)(=O)c1nnc(NC(=O)c2ccco2)s1	-2	-12	-4	41*	2	-7	26	6.9*
CCOC(=O)N1CCN(S(=O)(=O)c2ccc(C(=O)N(CCN(C)C)c3nc4ccc(Cl)cc4s3)cc2)CC1	-2	-2	5	2	0	6	/	/
COc1ccc(N(CC(=O)Nc2cc(Cl)ccc2OC)S(=O)(=O)c2c(C)[nH]c(=O)[nH]c2=O)cc1	-1	-3	-7	49*	2	4	39*	13*
O=C(O)c1cc(NC(=S)NC(=O)C(c2ccccc2)c2ccccc2)ccc1Cl	-4	-11	-2	41*	-3	18	29	6.9*
COc1ccc(OC)c(/C=C2\SC(=S)N(NS(=O)(=O)c3ccccc3)C2=O)c1	-3	-28	1	87*	-2	-10	67*	30*
Cc1ccc(S(=O)(=O)Nc2cc(C(=O)Nc3cc(C)cc(C)c3)ccc2Cl)cc1	-2	-59	-36	36*	3	-60	42*	9.8*
CCNC(=S)NNC(=O)c1cc(-c2cccc(C)c2)nc2ccccc12	-8	-9	-4	43*	-2	-3	40*	12*
Cc1nc(C)c(C(=O)NNS(=O)(=O)c2ccccc2)s1	-3	4	2	-2	3	2	/	/
Cc1ccc(NC(=O)CSc2sc3c(O)cc(=O)[nH]c3c2C#N)c(F)c1	12	-26	-30	45*	9	-2	26	11*
COc1cc(NS(=O)(=O)c2ccc(NC(=S)NC(=O)/C=C/c3ccco3)cc2)ncn1	19	-5	-10	57*	11	9	48*	16*
COC(=O)C[C@H]1CC[C@@H]2[C@H](COc3ccc(NC(=O)c4cnccn4)cc3C(=O)N2C)O1	-1	/	9	1	/	4	/	/
Cc1cc(C)nc(NS(=O)(=O)c2ccc(NC(=O)CN3C(=O)S/C(=C\c4ccccc4)C3=O)cc2)n1	2	-29	-23	60*	1	-20	69*	30*
N#Cc1ccc(N2C(=O)[C@@H]3C(C(=O)C(c4ccccc4)c4ccccc4)=NN[C@@H]3C2=O)cc1	-1	-28	-8	61*	1	-37	34	12*
COC(=O)[C@]12C[C@H](CC(=O)NCCCN3CCCC3=O)C(=O)N(Cc3ccc4c(c3)OCO4)C1=C[C@H](C(C)C)O[C@@H]2C1CC1	0	/	-4	0	/	5	/	/
Cc1cc(N2CCC[C@@H]2C)nc2ccccc12	7	/	12	/	/	-7	/	/
Cc1ccc(N(CC(=O)Nc2ccc(Br)c(C)c2)S(=O)(=O)c2c(C)[nH]c(=O)[nH]c2=O)cc1	-6	-28	-16	47*	0	-21	67*	23*
Cc1ccc(C(=O)CC(=O)c2ccccc2C)c(O)c1	0	23	4	3	-10	-2	/	/
O=C(NC1CCCCN(Cc2ccc(Cl)cc2)C1=O)c1ccc(F)c(F)c1 (stereo unspecified)	3	/	-6	2	/	-7	/	/
CC1=C(C)C(=O)C(N2CCOCC2)=CC1=O	-2	1	-2	-1	13	12	/	/
SMILES	PRMT1 FP inh	HTRA1 inh	SIAE inh	rCAG RNA binder	TCR-CD3 inh	ABHD4 inh	rCAG binder conf	dCAG dye counter	others
O=C(Cc1ccc(Cl)cc1)Nc1cccc(C(=O)Nc2ccccc2C(=O)O)c1	5	-60	-26	74*	-6	-38	64*	24*
Cc1ccc2c(c1)C1CS(=O)(=O)N(CCc3ccccc3)CN1C2 (stereo unspecified)	4	/	-4	5	/	-1	/	/
COc1ccc(NC(=O)Cc2csc(NC(=O)Nc3ccccc3OC)n2)cc1	-2	-14	2	6	3	10	/	/
Cc1cc(NS(=O)(=O)c2ccc(NC(=O)Cc3ccc(Cl)c(Cl)c3)cc2)on1	5	/	-10	57*	/	4	63*	24*
COc1ccc(C2C(C(=O)Nc3ccc(Cl)cc3)CCC(=O)N2c2ccc(OC)cc2)cc1 (stereo unspecified)	-5	/	-2	0	/	-3	/	/
NS(=O)(=O)c1ccc(CNS(=O)(=O)c2ccc3ccccc3c2)cc1	1	-3	-2	2	-6	-9	/	/
Cc1c(CC(=O)N[C@@H](C)C(=O)O)c(=O)oc2c(C)c3occ(-c4ccccc4)c3cc12	7	-4	-12	38*	0	-1	50*	15*
O=S1(=O)c2ccc(N3CC[C@H](O)C3)cc2OCCCN1C1CC1	5	/	15	11	/	2	/	/
S=c1[nH]nc(COc2ccccc2)n1/N=C/c1cccc(Br)c1	17	-6	3	42*	1	-16	44*	14*
CSc1ccc(C(=O)NCC2CCN(C(=O)C(=O)c3cc4ccccc4o3)CC2)cc1	2	/	-1	5	-4	0	/	/
Cc1ccccc1S(=O)(=O)NC(=O)C1(C)CCN1C(=O)c1ccccc1CCc1ccccc1 (stereo unspecified)	6	/	-7	50*	4	-10	41*	10*
Fc1ccc(N=C2NN=C(c3cc(F)ccc3F)CS2)cc1	7	0	4	4	-3	1	/	/
